Results from ChEMBL document CHEMBL4339209, “Chemical modifications of imidazole-containing alkoxyamines increase C-ON bond homolysis rate: Effects on their cytotoxic properties in glioblastoma cells” (Bioorg Med Chem, 2019).
Each block holds one compound with its values, some of them ahead of it. Active and inactive are the calls of the source. The calls are words filed in the database; no cut-off is given here.

Columns and labels:
[1] = Dissociation constant, pKa of the compound in 1:1 v/v D2O/CD3OD by 1H-NMR spectrometric method; format: physicochemical
Summary of the method: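 Samples in D2O/CD3OD (1:1 v/v) were adjusted with DCl/NaOD to a series of pH* values, read on a meter calibrated with non-deuterated standards, and 1H-NMR was recorded at 400 MHz. Imidazole proton chemical shifts were plotted against pH* and fitted sigmoidally. The pKa* was converted by pH = 0.929 pH* + 0.42.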

[2] = Half life in H2O/MeOH buffered with Na2CO3/NaHCO3 at pH 10.3 in presence of alkyl radical scavenger TEMPOR by 31P[1H]-NMR analysis; format: physicochemical; details: for t1/2: buffer, pH 10.3; for half-life: H2O/MeOH buffered with Na2CO3/NaHCO3, pH 10.3
[3] = Half life in H2O/MeOH buffered with HCl/KCl at pH 2.2 in presence of alkyl radical scavenger TEMPOR by 31P[1H]-NMR analysis; format: physicochemical; details: for t1/2: buffer; for half-life: H2O/MeOH buffered with HCl/KCl
[4] = Half life in H2O/MeOH buffered with HEPES/NaCl at pH 7.4 in presence of alkyl radical scavenger TEMPOR by 31P[1H]-NMR analysis; format: physicochemical; details: for t1/2: buffer; for half-life: H2O/MeOH buffered with HEPES/NaCl
[5] = n-octanol/phosphate buffered saline partition coefficient, log D of the compound at pH 7.4 by shake-flask method; format: physicochemical
Summary of the method: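 Shake-flask partition between pre-saturated n-octanol and PBS at pH 7.4. The aqueous phase was quantified by RP-HPLC on a 4.6 × 50 mm column, eluting with CH3CN/H2O (each with 0.1% TFA) from 10:90 to 100:0 over 10 min.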

[6] = Stability in H2O/MeOH buffered with Na2CO3/NaHCO3 at pH 10.3 assessed as temperature; format: physicochemical; details: buffer
[7] = Stability in H2O/MeOH buffered with HEPES/NaCl at pH 7.4 assessed as temperature; format: physicochemical; details: buffer
[8] = Stability in H2O/MeOH buffered with HCl/KCl at pH 2.2 assessed as temperature; format: physicochemical; details: buffer
[9] = tested on: U-87 MG; assay: Cytotoxicity against human U87MG cells assessed as reduction in cell survival measured after 72 hrs by MTT assay; format: functional, cell-based, U-87MG ATCC; details: for Activity: U-87MG ATCC
Summary of the method: (§1)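 MTT viability on 2D cultures, U87-MG in DMEM and U251-MG in EMEM with […], both with 10% FBS and Pen Strep. 5000 cells seeded, then 72 h exposure to 500, 250, 100, 50, 25, 10 and 5 μM (DMSO at most […]). MTT 0.5 mg/mL for 1 h, formazan in DMSO read at 550 nm. Survival as % of control. IC50 determined graphically. At least triplicate.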

[10] = Drug homolysis in H2O/MeOH buffered with HEPES/NaCl at pH 7.4 assessed as rate constant by measuring nitroxide level in presence of alkyl radical scavenger TEMPOR by 31P[1H]-NMR analysis
[11] = Drug homolysis in H2O/MeOH buffered with HEPES/NaCl at pH 7.4 assessed as activation energy in presence of alkyl radical scavenger TEMPOR by 31P[1H]-NMR analysis
[12] = tested on: U-251; assay: Cytotoxicity against human U251MG cells assessed as reduction in cell survival measured after 72 hrs by MTT assay; format: functional, cell-based; summary of the method: as §1
[13] = tested on: U-251; assay: Cytotoxicity against human U251MG cells assessed as reduction in cell survival at IC50 measured after 72 hrs in presence of alkyl radical scavenger troxerutin by MTT assay; format: functional, cell-based
Summary of the method: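 U251-MG cells in EMEM (10% FBS, Pen Strep, […]) were exposed for 72 h to alkoxyamine together with an equal concentration of the alkyl radical scavenger troxerutin. Survival was read by MTT (0.5 mg/mL, 1 h, OD 550 nm) as % of control, and compared with alkoxyamine alone. At least triplicate.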

[14] = Drug homolysis in DMSO assessed as activation energy in presence of alkyl radical scavenger TEMPOR by 31P[1H]-NMR analysis
[15] = Drug homolysis in DMSO/TsOH assessed as activation energy in presence of alkyl radical scavenger TEMPOR by 31P[1H]-NMR analysis
[16] = Drug homolysis in DMSO assessed as rate constant by measuring nitroxide level in presence of alkyl radical scavenger TEMPOR by 31P[1H]-NMR analysis
[17] = Drug homolysis in DMSO/TsOH assessed as rate constant by measuring nitroxide level in presence of alkyl radical scavenger TEMPOR by 31P[1H]-NMR analysis
[18] = Drug homolysis in H2O/MeOH buffered with Na2CO3/NaHCO3 at pH 10.3 assessed as activation energy in presence of alkyl radical scavenger TEMPOR by 31P[1H]-NMR analysis
[19] = Drug homolysis in H2O/MeOH buffered with HCl/KCl at pH 2.2 assessed as activation energy in presence of alkyl radical scavenger TEMPOR by 31P[1H]-NMR analysis
[20] = Drug homolysis in H2O/MeOH buffered with Na2CO3/NaHCO3 at pH 10.3 assessed as rate constant by measuring nitroxide level in presence of alkyl radical scavenger TEMPOR by 31P[1H]-NMR analysis
[21] = Drug homolysis in H2O/MeOH buffered with HCl/KCl at pH 2.2 assessed as rate constant by measuring nitroxide level in presence of alkyl radical scavenger TEMPOR by 31P[1H]-NMR analysis
[22] = Stability in DMSO assessed as temperature; format: physicochemical
[23] = Stability in DMSO/TsOH assessed as temperature; format: physicochemical
[24] = 1:1 v/v D2O/CD3OD, read-out: pKa
[25] = n-octanol/phosphate buffered saline, read-out: logD

pKa [1]: 6.04 | t1/2 [2]: 312 h | t1/2 [3]: 5 h | t1/2 [4]: 81 h | logD ([5]; octanol/water): 4.1
SMILES: CCOP(=O)(OCC)C(N(OC(C)c1ncc[nH]1)C(C)(C)C)C(C)(C)C (stereo in doubt; form 1)

pKa [1, 24]: 6.11 | half-life [2]: 408 h | half-life [3]: 103 h | T [6]: 80 °C | T [7]: 80 °C | T [8]: 80 °C | half-life [4]: 288 h | logD [5, 25]: 3.7
SMILES: CCOP(=O)(OCC)C(N(OC(C)c1c[nH]cn1)C(C)(C)C)C(C)(C)C (stereo in doubt; form 1) [listing 1 of 2 here]
IC50 [9]: 25 to 380 µM

SMILES: CCOP(=O)(OCC)C(N(OC(C)n1cc[n+](C)c1)C(C)(C)C)C(C)(C)C (stereo in doubt; form 1)
Kdiss [10]: 2.84 ×10⁻⁵ /s | Ea [11]: 32.3 kcal/mol | Activity [9]: Dose-dependent effect | Activity [12]: Dose-dependent effect | Activity [13]: Active

pKa [1]: 6.5 | t1/2 [2]: 39 h | t1/2 [3]: 1.98 h | t1/2 [4]: 10 h | logD ([5]; octanol/water): 3.7
SMILES: CCOP(=O)(OCC)C(N(OC(C)c1nccn1C)C(C)(C)C)C(C)(C)C (stereo in doubt; form 2) [listing 1 of 2 here]

pKa [1]: 6.13 | t1/2 [2]: 456 h | t1/2 [3]: 190 h | T [6]: 70 °C | t1/2 [4]: 312 h | logD ([5]; octanol/water): 4
SMILES: CCOP(=O)(OCC)C(N(OC(C)c1c[nH]cn1)C(C)(C)C)C(C)(C)C (stereo in doubt; form 2)
IC50 ([12]; U-251, 72 h): 20 µM

pKa [1, 24]: 6.28 | t1/2 [2]: 130 h | half-life [3]: 2.4 h | T [6]: 80 °C | T [7]: 70 °C | T [8]: 60 °C | t1/2 [4]: 31 h | logD [5, 25]: 3.4
SMILES: CCOP(=O)(OCC)C(N(OC(C)c1nccn1C)C(C)(C)C)C(C)(C)C (stereo in doubt; form 1) [listing 1 of 2 here]
IC50 [9]: 25 to 380 µM

pKa [1]: 6.56 | t1/2 [2]: 1680 h | t1/2 [3]: 170 h | t1/2 [4]: 528 h | logD ([5]; octanol/water): 3.8
SMILES: CCOP(=O)(OCC)C(N(OC(C)c1cn(C)cn1)C(C)(C)C)C(C)(C)C (stereo in doubt; form 2) [listing 1 of 2 here]

SMILES: CCOP(=O)(OCC)C(N(OC(C)n1cc[n+](C)c1)C(C)(C)C)C(C)(C)C (stereo in doubt; form 2)
Kdiss [10]: 2.84 ×10⁻⁵ /s | Ea [11]: 32.3 kcal/mol | Activity [9]: Dose-dependent effect | Activity [12]: Dose-dependent effect | Activity [13]: Active

SMILES: CCOP(=O)(OCC)C(N(OC(C)n1ccnc1)C(C)(C)C)C(C)(C)C (stereo in doubt; form 2)
Ea [14]: 34.6 kcal/mol | Ea [15]: 33.7 kcal/mol | Kdiss [16]: 8.02 ×10⁻⁴ /s | Kdiss [17]: 2.45 ×10⁻³ /s | Activity [9]: Dose-dependent effect | Activity [12]: Dose-dependent effect | Activity [13]: Active

pKa [1, 24]: 6.76 | half-life [2]: 1560 h | t1/2 [3]: 65 h | T [6]: 80 °C | T [7]: 80 °C | T [8]: 80 °C | half-life [4]: 792 h | logD [5, 25]: 3.5
SMILES: CCOP(=O)(OCC)C(N(OC(C)c1cn(C)cn1)C(C)(C)C)C(C)(C)C (stereo in doubt; form 1)
IC50 [9]: 25 to 380 µM

SMILES: CCOP(=O)(OCC)C(N(OC(C)c1c[nH]cn1)C(C)(C)C)C(C)(C)C (stereo in doubt; form 1) [listing 2 of 2 here]
Ea [18]: 29.4 kcal/mol | Ea [19]: 28.5 kcal/mol | Kdiss [20]: 1.53 ×10⁻⁴ /s | Kdiss [10]: 2.08 ×10⁻⁴ /s | Kdiss [21]: 5.23 ×10⁻⁴ /s | Ea [11]: 29.2 kcal/mol | Activity [9]: Dose-dependent effect | Activity [12]: Dose-dependent effect

SMILES: CCOP(=O)(OCC)C(N(OC(C)n1ccnc1)C(C)(C)C)C(C)(C)C (stereo in doubt; form 1) [listing 1 of 2 here]
Ea [14]: 35.6 kcal/mol | Ea [15]: 34.1 kcal/mol | Kdiss [16]: 2.69 ×10⁻⁴ /s | Kdiss [17]: 1.44 ×10⁻³ /s | Activity [9]: Dose-dependent effect | Activity [12]: Dose-dependent effect | Activity [13]: Active

SMILES: CCOP(=O)(OCC)C(N(OC(C)c1cn(C)cn1)C(C)(C)C)C(C)(C)C (stereo in doubt; form 2) [listing 2 of 2 here]
Ea [18]: 30.3 kcal/mol | Ea [19]: 28.8 kcal/mol | Kdiss [20]: 4.57 ×10⁻⁵ /s | Kdiss [10]: 1.24 ×10⁻⁴ /s | Kdiss [21]: 3.55 ×10⁻⁴ /s | Ea [11]: 29.5 kcal/mol | Activity [9]: Dose-dependent effect | Activity [12]: Dose-dependent effect

SMILES: CCOP(=O)(OCC)C(N(OC(C)c1nccn1C)C(C)(C)C)C(C)(C)C (stereo in doubt; form 1) [listing 2 of 2 here]
Ea [18]: 28.7 kcal/mol | Ea [19]: 26.2 kcal/mol | Kdiss [20]: 4.31 ×10⁻⁴ /s | Kdiss [10]: 4.76 ×10⁻⁴ /s | Kdiss [21]: 1.51 ×10⁻³ /s | Ea [11]: 27.8 kcal/mol | Activity [9]: Dose-dependent effect | Activity [12]: Dose-dependent effect

SMILES: CCOP(=O)(OCC)C(N(OC(C)c1nccn1C)C(C)(C)C)C(C)(C)C (stereo in doubt; form 2) [listing 2 of 2 here]
Ea [18]: 27.9 kcal/mol | Ea [19]: 26.1 kcal/mol | Kdiss [20]: 1.23 ×10⁻³ /s | Kdiss [10]: 1.28 ×10⁻³ /s | Kdiss [21]: 1.8 ×10⁻³ /s | Ea [11]: 27.1 kcal/mol | Activity [9]: Dose-dependent effect | Activity [12]: Dose-dependent effect

pKa [1, 24]: 6.09 | half-life [2]: 240 h | half-life [3]: 4 h | T [6]: 80 °C | T [7]: 70 °C | T [8]: 60 °C | half-life [4]: 60 h | logD [5, 25]: 3.6
SMILES: CCOP(=O)(OCC)C(N(OC(C)c1ncc[nH]1)C(C)(C)C)C(C)(C)C (stereo in doubt; form 2)
IC50 [9]: 25 to 380 µM

pKa [1, 24]: 5.62 | T [22]: 160 °C | T [23]: 160 °C | logD [5, 25]: 3.4
SMILES: CCOP(=O)(OCC)C(N(OC(C)n1ccnc1)C(C)(C)C)C(C)(C)C (stereo in doubt; form 1) [listing 2 of 2 here]
IC50 [9]: 25 to 380 µM
